# Exocytosis inh: blocks lytic granule exocytosis; TALL-104 LAMP-1 surface exposure, flow cytometry; cells stimulated with thapsigargin and PMA; inhibition, % at 10 µM; actives 0.66% (n = 360,000);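 active = inhibition above about 55%, limit read from the data; inconclusive = no clear call, values can overlap the other calls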
# MPTP inh: blocks calcium-induced mitochondrial swelling; isolated mouse mitochondria, Ca2+ swelling absorbance, 30 min; inhibition, % at 10 µM; actives 1.4% (n = 360,000); AID 602449;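 active = inhibition of 50% or more, scaled per plate between neutral and stimulator controls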;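 note: 0% = DMSO wells given calcium and 100% = 1 mM EGTA wells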
# T cell HTS: modulates CD8 T cell binding to vesicles. 2C CD8+ T cell-vesicle binding, flow cytometry; stronger effect = lower value. response (vesicle binding), % at 7 µM. actives 0.068% (n = 330,000);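 active = response, share of CD8 T cells binding vesicles, and their 90th percentile fluorescence all below set limits, cut at about 80% in these data, passing the limit was not always enough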;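 note: values below 100% mean blocked vesicle binding to the CD8+ T cells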
#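 Test system: purified 2C TCR transgenic mouse naive CD8+ T cells. Probe or stimulus: QL9-peptide-loaded Drosophila micro-vesicles bearing Ld, ICAM-1 and B7-1. Incubation: binding step 1.5 h, 37 °C, antibody labelling 20 min, ice. Measured by: flow cytometry of vesicle-bound cells.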
# V-ATPase pHluor: yeast V-ATPase proton transport regulation by pHLuorin. S. cerevisiae, pHLuorin cytosolic pH fluorescence. response, % at 10 µM. actives 0.37% (n = 350,000). AID 504577; in the data active = response mostly above about 7.3%, no sharp cut-off; inactive = mostly below about 5.4%; note: actives read high
# B2AR ag: agonists of human beta-2 adrenergic receptor inducing internalization. P07550. Am2.2-beta2AR cells, FAP receptor internalization, flow cytometry. response, % (test concentration not listed). actives 0.43% (n = 340,000). AID 504454;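 active = response above a set limit, near 3 SD of response in nonfluorescent compounds, cut at about 42% in these data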
# Target sequence (P07550 whole entry, looked up): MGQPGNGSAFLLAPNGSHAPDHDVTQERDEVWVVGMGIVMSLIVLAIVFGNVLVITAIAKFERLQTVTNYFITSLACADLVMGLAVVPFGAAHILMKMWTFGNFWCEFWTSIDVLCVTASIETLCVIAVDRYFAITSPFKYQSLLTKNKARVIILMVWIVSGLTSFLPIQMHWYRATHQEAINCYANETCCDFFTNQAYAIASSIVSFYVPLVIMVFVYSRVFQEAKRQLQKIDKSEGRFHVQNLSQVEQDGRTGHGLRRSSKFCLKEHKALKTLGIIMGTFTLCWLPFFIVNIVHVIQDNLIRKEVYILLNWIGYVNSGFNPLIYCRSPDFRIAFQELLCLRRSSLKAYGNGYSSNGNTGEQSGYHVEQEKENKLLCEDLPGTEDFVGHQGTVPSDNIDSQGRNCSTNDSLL
# rCAG RNA binder: binds r(CAG) RNA repeats; inhibition, % at 3 µM; actives 1.3% (n = 370,000); r(CAG) RNA repeat, TO-PRO-1 dye displacement fluorescence;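 active = inhibition above the plate cutoff, the mean of all test compounds on that plate plus 3 SD, cut at about 35% in these data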;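 note: 0% = DMSO alone and 100% = 100 µM mitoxantrone as full dye displacement; higher means more dye released from RNA so lower well fluorescence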
# Rh123 counter: mitochondrial membrane potential, counter-screen | inhibition, % at 10 µM | isolated mitochondria, Rhodamine 123 fluorescence | AID 624504 | shares compounds with MPTP inh | actives 78% (n = 5,000); in the data active = inhibition above about 22%;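 note: 0% = DMSO vehicle and 100% = positive control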
# rCAG binder conf: r(CAG) RNA repeat binding, confirmation. shares compounds with rCAG RNA binder. TO-PRO-1 dye displacement fluorescence. inhibition, % at 3 µM. actives 70% (n = 4,300). AID 652065;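 active = inhibition above a per-plate cutoff, the mean inhibition of sample wells plus 3 SD, cut at about 35% in these data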;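 note: loss of TO-PRO-1 fluorescence as compound displaces dye from 1x1 AA loop RNA; 0% = DMSO only wells and 100% = 100 µM mitoxantrone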
# dCAG dye counter: DNA CAG dye complex inhibition counter-screen; shares compounds with rCAG RNA binder; d(CAG) DNA oligo TO-PRO-1 dye displacement, fluorescence; inhibition, % at 3 µM; actives 94% (n = 4,300);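 active = inhibition above its plate's cutoff, the mean test-well inhibition plus 3 SD, cut at about 4.8% in these data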;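 note: 0% = DNA dye mix with DMSO and 100% = 100 µM mitoxantrone; hits displace the dye from DNA and so lower well fluorescence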
# Active calls of the source: *; u = inconclusive; x = no result shown. The list is not random: actives were taken first. Their share in the collection is about 3.8%.
SMILES,Exocytosis inh,MPTP inh,T cell HTS,V-ATPase pHluor,B2AR ag,rCAG RNA binder,Rh123 counter,rCAG binder conf,dCAG dye counter
Cc1ccc(NC(=S)NNc2ccc(C(=O)O)cc2[N+](=O)[O-])cc1C,-2,54*,288,7,-6,35*,64*,23,10*
O=C(NC(CC1=CCCCC1)c1ccc2ccccc2c1)C(F)(F)F (configuration not stated),x,x,x,x,x,1,x,x,x
COC(=O)[C@]12C[C@H](CC(=O)N3CCN(C(=O)C4CC4)CC3)C(=O)N(Cc3cccc4ccccc34)C1=C[C@H](COCc1ccccc1)O[C@@H]2C,x,x,x,x,x,7,x,x,x
O=C(NCCc1c[nH]c2ccccc12)OCc1cn(-c2ccc(F)cc2F)nn1,x,x,x,x,x,4,x,x,x
COc1cccc(C(C)=NNc2ccc([N+](=O)[O-])cc2[N+](=O)[O-])c1OC,-3,0,x,0,x,3,x,x,x
CCOc1ccc2nc(NC(=O)Nc3ccccc3)sc2c1,-1,90*,346,3,2,50*,74*,15,20*
O=C(NC1CCCCN(Cc2ccc(OC(F)(F)F)cc2)C1=O)c1ccc(F)c(F)c1 (configuration not stated),x,x,x,x,x,-2,x,x,x
Cc1nc(SCc2cccc(C(=O)O)c2)nc2c1CCCC2,0,-1,220,2,-1,9,x,x,x
COc1ccc(C)cc1NC(=O)c1ccccc1NS(=O)(=O)c1ccc(Cl)s1,9,88*,356,-1,20,90*,61*,84*,54*
O=C(Nc1ccccc1)N1CCCC(c2nc(-c3ccc(F)cc3)no2)C1 (configuration not stated),2,-2,416,-1,-7,-7,x,x,x
CCN1C(=O)/C(=C2\SC(=S)N(NC(=O)c3ccccc3O)C2=O)c2ccccc21,2,87*,174,1,6,77*,32*,86*,58*
Cc1csc(NC(=O)Nc2cccc(Cl)c2)n1,0,92*,241,2,25,46*,75*,11,16*
CCc1ccccc1NC(=S)N(Cc1ccc(OC)cc1)CC1CCC(C(=O)O)CC1 (configuration not stated),-2,0,404,2,3,1,x,x,x
COc1ccccc1NC(=O)c1cc2cc(Br)ccc2cc1O,-3,80*,201,7,30,71*,28*,49*,25*
COc1ccc(NC(=O)Nc2nc3ccccc3s2)cc1,-2,64*,473,-2,4,48*,81*,15,18*
Cc1ccccc1OCC(=O)N/N=C/c1ccc([N+](=O)[O-])o1,20,6,298,6,2,10,x,x,x
COc1ccc(C(C(=O)N(C)C2CCCC2)N(Cc2ccc(F)cc2)C(=O)c2ccc3ccccc3c2)cc1OC (configuration not stated),x,x,x,x,x,8,x,x,x
CC(C)C[C@@H]1NC(=O)[C@H]2C[C@@]3(C)c4ccccc4N[C@H]3N2C1=O,x,x,x,x,x,4,x,x,x
CC(C)(C)OC(=O)NCc1cc(F)ccc1/C=C/S(=O)(=O)NCc1ccc(F)cc1,x,x,x,x,x,-1,x,x,x
CN(C)c1ccc(N=Nc2ccc(S(N)(=O)=O)cc2)cc1,-3,-1,493,-2,-2,15,x,x,x
CCC(=O)N1CCc2cc(Br)c(S(=O)(=O)NCc3ccccc3OC)cc21,x,x,x,x,x,6,x,x,x
O=C1/C(=C\c2cccc(O)c2O)SC(=S)N1Cc1ccccc1,-6,92*,151,4,-57,37*,46*,83*,53*
O=[N+]([O-])c1cc(Cl)cc(/C=N/NC(=S)Nc2ccc(S(=O)(=O)N3CCOCC3)cc2)c1O,7,72*,812,-5,18,98*,26*,88*,63*
Cn1c(=O)oc2cc(S(=O)(=O)N3CCN(C(=O)C4CCCO4)CC3)ccc21 (configuration not stated),x,x,x,x,x,1,x,x,x
O=C(N/N=C/c1cc([N+](=O)[O-])ccc1O)NC12CC3CC(CC(C3)C1)C2,3,74*,248,2,6,63*,44*,36*,9.5*
SMILES,Exocytosis inh,MPTP inh,T cell HTS,V-ATPase pHluor,B2AR ag,rCAG RNA binder,Rh123 counter,rCAG binder conf,dCAG dye counter
S=C(SCc1nc(-c2ccc(Cl)cc2)no1)N1CCSCC1,x,x,x,x,x,1,x,x,x
CC1=NN(c2ccc(Cl)c(C(=O)O)c2)C(=O)/C1=C\c1ccc(-c2ccc(C(=O)O)cc2)o1,-2,2,x,-1,-3,8,x,x,x
O=C(CSC1=NS(=O)(=O)c2cc(Cl)ccc2N1)Nc1cccc(F)c1,4,62*,337,-3,-7,60*,56*,42*,12*
Cc1ccccc1/C=C1\SC(=S)N(/N=C/c2cc([N+](=O)[O-])ccc2O)C1=O,7,80*,432,-1,-2,37*,45*,34,10*
On1onc2c3cc(-c4ccccc4)nc3ccc21,3,101*,405,1,27,41*,65*,12,5.0*
COc1ccc(/C=C2/C(=O)N(c3nc4ccccc4s3)N=C2CSc2ccc(Cl)cc2)cc1,0,91*,0,-3,23,71*,56*,72*,51*
CCCCC1O[C@@H](C)[C@@H]2CN3CCc4c([nH]c5ccccc45)[C@@H]3C[C@@H]2N1C (some centres not stated),x,x,x,x,x,0,x,x,x
O=C(NCCc1ccccc1)OCc1cn(-c2cccc(Cl)c2)nn1,x,x,x,x,x,3,x,x,x
COc1ccc(CN(C(=O)CSc2nnc(-c3ccccc3C)o2)c2ccc(F)cc2)cc1,0,1,392,5,4,-2,x,x,x
O=C(O)c1cccc(Nc2nc3ccccc3nc2NS(=O)(=O)c2ccc(F)cc2)c1,-1,1,443,0,1,33,x,x,x
COC(=O)[C@]12C[C@H](CC(=O)N3CCOCC3)C(=O)N(CCC3=CCCCC3)C1=C[C@H](C1CCCC1)O[C@@H]2C,x,x,x,x,x,1,x,x,x
Cc1ccc(NC(CNS(=O)(=O)c2ccc(Cl)cc2)c2ccccc2)cc1 (configuration not stated),8,7,420,2,-1,3,x,x,x
CC(=O)Nc1ccc(C(/C=C/c2ccccc2)Cc2ccccc2)cc1 (configuration not stated),x,x,x,x,x,7,x,x,x
CCOC(=O)c1sc(NC(=O)CSc2n[nH]c(-c3ccccc3)n2)c(C#N)c1C,2,100*,112,3,8,60*,71*,56*,19*
O=[N+]([O-])c1ccc(O)c(/C=N/NC(=S)Nc2ccc(Cl)cc2Cl)c1,u,96*,361,3,13,46*,47*,89*,64*
COC(=O)c1cc(Br)ccc1NC(=O)Nc1ccccc1,0,0,175,-4,-5,-3,x,x,x
